Assay results: ChEMBL document CHEMBL4219038, “1-Thiazol-2-yl-N-3-methyl-1H-pyrozole-5-carboxylic acid derivatives as antitumor agents” (Bioorg Med Chem Lett, 2017)
In brackets after ≈: the same amount, converted by molar mass. Activity calls are given as the source filed them. No cut-off for these calls is given here.

Legend:
[1] = Plasma concentration (7 hrs) in J:Nu mouse at 60 mg/kg, po qd for 7 days measured on day 5; format: ADME, organism-based
In short: (§1)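 J:Nu female mice, N = 4 per group, dosed orally once daily at 10, 30 or 60 mg/kg in 5% NMP, 10% PEG-400, 15% Solutol, 70% D5W. Blood was sampled every other day, alternating Cmax and predose draws. Plasma concentration was taken 7 h after dosing.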

[2] = tested on: Mus musculus; experiment: Toxicity in J:Nu mouse assessed as organ damage at 30 mg/kg, po qd for 7 days followed by 90 mg/kg, po qd for 5 days from day 8 to 13 measured 48 hrs after post last dose by pathology analysis; format: organism-based; conditions: in vivo
In short: (§2)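 In J:Nu female mice (N = 4 per group), dosing was oral once daily at 30 or 60 mg/kg in 5% NMP/10% PEG-400/15% Solutol/70% D5W for 7 days. Doses were then raised to 90 or 120 mg/kg respectively on days 8–13. Clinical signs and body weights were recorded daily. Gross pathology, with spleen and liver weights, was done 48 h after the last dose.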

[3] = Plasma concentration (7 hrs) in J:Nu mouse at 10 mg/kg, po qd for 7 days measured on day 5; format: ADME, organism-based; in short: as §1
[4] = MRT in mouse at 100 mg/kg, po; format: ADME, organism-based; conditions: in vivo
[5] = Dose normalized AUC (0 to infinity) in J:Nu mouse plasma at 10 mg/kg, po qd for 7 days; format: ADME, organism-based; conditions: in vivo, 168 h
In short: (§3)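 J:Nu female mice, N = 4 per group, dosed orally once daily at 10, 30 or 60 mpk in 5% NMP, 10% PEG-400, 15% Solutol, 70% D5W. The 30 and 60 mpk groups were raised to 90 and 120 mpk from day 8 to 13.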

[6] = Antiproliferative activity against human […] cells; format: functional, cell-based
[7] = Plasma concentration (7 hrs) in J:Nu mouse at 10 mg/kg, po qd for 7 days measured on day 1; format: ADME, organism-based; in short: as §1
[8] = Cmax in J:Nu mouse plasma at 30 mg/kg, po qd for 7 days followed by 90 mg/kg, po qd for 5 days from day 8 to 13; format: ADME, organism-based; set-up: dose 30 mg/kg, route oral; in short: as §3
[9] = tested on: Mus musculus; experiment: Ratio of Cmax in mouse at 2.5 mg/kg, po to Cmax in mouse at 50 mg/kg, po; format: ADME, organism-based; conditions: in vivo
[10] = tested on: Mus musculus; experiment: Ratio of AUC (0 to infinity) in mouse at 2.5 mg/kg, po to Cmax in mouse at 100 mg/kg, po; format: ADME, organism-based; conditions: in vivo
[11] = tested on: MCF-10A; experiment: Antiproliferative activity against human MCF10A cells; format: cell-based
[12] = tested on: MCF7; experiment: Antiproliferative activity against human MCF7 cells; format: functional, cell-based
[13] = Cmax in mouse at 2.5 mg/kg; format: ADME, organism-based; set-up: dose 2.5 mg/kg; conditions: in vivo
[14] = Dose normalized Cmax in J:Nu mouse plasma at 30 mg/kg, po qd for 7 days followed by 90 mg/kg, po qd for 5 days from day 8 to 13; format: ADME, organism-based; conditions: in vivo; in short: as §3
[15] = Toxicity in J:Nu mouse assessed as maximum tolerated dose at 10 to 120 mg/kg, po qd for 13 days; format: organism-based; conditions: in vivo
[16] = AUC (0 to infinity) in mouse at 100 mg/kg; format: ADME, organism-based; set-up: dose 100 mg/kg, time infinity; conditions: in vivo
[17] = tested on: HCT-116; experiment: Cell cycle arrest in human HCT116 cells assessed as reduction in cell levels at S-phase at 0.001 to 10 uM after 24 hrs EdU-staining based high content imaging analysis; format: functional
In short: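 HCT-116 cells plated on poly-lysine-coated plates overnight, then treated 24 h with compound (DMSO stock diluted into McCoy's medium with 10% FBS). EdU labelling of newly synthesized DNA, 4% formaldehyde fixation, then high-content imaging in three fluorescent channels for total cell count, DNA content and S-phase cells. Means of three biological replicates, SEM.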

[18] = tested on: BJAB; experiment: Induction of apoptosis in human BJAB cells by high content cell imaging studies; format: functional, cell-based
[19] = Dose normalized AUC (0 to infinity) in J:Nu mouse plasma at 30 mg/kg, po qd for 7 days followed by 90 mg/kg, po qd for 5 days from day 8 to 13; format: ADME, organism-based; conditions: in vivo; in short: as §3
[20] = Dose normalized Cmax in J:Nu mouse plasma at 10 mg/kg, po qd for 7 days; format: ADME, organism-based; conditions: in vivo, 168 h; in short: as §3
[21] = Volume of distribution at steady state in iv dosed mouse; format: ADME, organism-based; conditions: in vivo, read-out: Vdss
[22] = Kinetic solubility of the compound in PBS buffer at pH 7.4; format: physicochemical; conditions: read-out: Kinetic_solubility
In short: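 Kinetic solubility measured in PBS buffer, pH 7.4.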

[23] = AUC (0 to infinity) in mouse at 2.5 mg/kg; format: ADME, organism-based; set-up: dose 2.5 mg/kg, time infinity; conditions: in vivo
[24] = tested on: Jurkat; experiment: Antiproliferative activity against human Jurkat cells; format: functional, cell-based
[25] = AUC (0 to infinity) in J:Nu mouse plasma at 60 mg/kg, po qd for 7 days followed by 120 mg/kg, po qd for 5 days from day 8 to 13; format: ADME, organism-based; set-up: dose 60 mg/kg, route oral, time infinity; in short: as §3
[26] = tested on: HCT-116; experiment: Induction of quiescence in human HCT116 cells by high content cell imaging studies; format: functional, cell-based
[27] = Cmax in mouse at 100 mg/kg; format: ADME, organism-based; set-up: dose 100 mg/kg; conditions: in vivo
[28] = Cmax in po dosed mouse; format: ADME, organism-based; set-up: route oral; conditions: in vivo
[29] = tested on: A2780; experiment: Antiproliferative activity against human A2780 cells; format: functional, cell-based
[30] = AUC (0 to infinity) in mouse at 10 mg/kg; format: ADME, organism-based; set-up: dose 10 mg/kg, time infinity; conditions: in vivo
[31] = tested on: Mus musculus; experiment: Toxicity in J:Nu mouse assessed as induction of adverse effects at 10 to 120 mg/kg, po qd for 13 days; format: organism-based; conditions: in vivo, 312 h
In short: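 Oral once-daily dosing of J:Nu female mice (N = 4 per group) at 10, 30 and 60 mg/kg for 7 days. The 30 and 60 mg/kg groups were escalated to 90 and 120 mg/kg on days 8–13. Clinical signs and body weights were recorded every day.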

[32] = Oral bioavailability in mouse; format: ADME, organism-based; conditions: in vivo
[33] = Cmax in mouse at 10 mg/kg; format: ADME, organism-based; set-up: dose 10 mg/kg; conditions: in vivo
[34] = AUC (0 to infinity) in mouse at 50 mg/kg; format: ADME, organism-based; set-up: dose 50 mg/kg, time infinity; conditions: in vivo
[35] = AUC (0 to infinity) in J:Nu mouse plasma at 10 mg/kg, po qd for 7 days; format: ADME, organism-based; set-up: dose 10 mg/kg, route oral, time infinity; in short: as §3
[36] = Antiproliferative activity against human TC71 cells; format: functional, cell-based; conditions: TC-71
[37] = Protein binding in human plasma; format: ADME, cell-free; conditions: read-out: PPB (converted)
[38] = tested on: Mus musculus; experiment: Toxicity in J:Nu mouse assessed as changes in organ weight at 30 mg/kg, po qd for 7 days followed by 90 mg/kg, po qd for 5 days from day 8 to 13 measured 48 hrs after post last dose by pathology analysis; format: organism-based; conditions: in vivo; in short: as §2
[39] = tested on: Daudi; experiment: Antiproliferative activity against human Daudi cells; format: functional, cell-based
[40] = AUC (0 to infinity) in iv dosed mouse; format: ADME, organism-based; set-up: time infinity, route intravenous; conditions: in vivo
[41] = tested on: NCI-H460; experiment: Antiproliferative activity against human NCI-H460 cells; format: functional, cell-based
[42] = MRT in mouse at 50 mg/kg, po; format: ADME, organism-based; conditions: in vivo
[43] = Kinetic solubility of the compound in PBS buffer at pH 7.4 in presence of 10% FBS; format: physicochemical; conditions: PBS buffer with 10% FBS, read-out: Kinetic_solubility
[44] = Half life in iv dosed mouse; format: ADME, organism-based; conditions: in vivo
[45] = Initial plasma concentration in iv dosed mouse; format: ADME, organism-based

Cc1nn(-c2nc(-c3ccc(Cl)c(Cl)c3)c(SC(C)C)s2)c(C(=O)O)c1-c1cc(Cl)cc(Cl)c1
concentration at 7 h [1]: 79.8 µg/mL
Activity [2]: Non-Toxic
concentration at 7 h [3]: 18200 ng/mL
MRT [4]: 14.3 h
AUC/dose [5]: 33000 ng·kg·h/mL/mg
IC50 [6]: 1570 nM
concentration at 7 h [7]: 19700 ng/mL
Cmax [8]: 134 µg/mL
Ratio [9]: 8.8
Ratio [10]: 1.4
IC50 [11]: 35 µM
IC50 [12]: 260 nM
Cmax [13]: 1320 ng/mL
Cmax/dose [14]: 1494.3 ng/mL
MTD at 312 h [15]: 90 mg/kg
AUC(0-inf) [16]: 2120 µg·h/mL
Activity [17]: Active
Activity [18]: Active
AUC/dose [19]: 16500 ng·kg·h/mL/mg
Cmax/dose [20]: 2897.9 ng/mL
Vd [21]: 0.444 L/kg
solubility kinetic [22]: 40.2 µM (≈ 23 µg/mL)
AUC(0-inf) [23]: 25800 ng·h/mL
IC50 [24]: 500 nM
AUC(0-inf) [25]: 1540 µg·h/mL
Activity [26]: Active
Cmax [27]: 131 µg/mL
Cmax [28]: 1320 ng/mL
IC50 [29]: 290 nM
AUC(0-inf) [30]: 257 µg·h/mL
Activity [31]: Non-Toxic
bioavailability [32]: 48.4%
Cmax [33]: 15700 ng/mL
AUC(0-inf) [34]: 2250 µg·h/mL
AUC(0-inf) [35]: 330 µg·h/mL
IC50 [36]: 290 nM
fraction unbound [37]: 0.027
Activity [38]: Non-Toxic
IC50 [39]: 380 nM
AUC(0-inf) [40]: 10700 ng·h/mL
IC50 [41]: 330 nM
MRT [42]: 9.3 h
solubility kinetic [43]: > 200 µM
half-life [44]: 480 min
C0 [45]: 3190 ng/mL
